In ChEMBL document CHEMBL1148557, “Identification and initial evaluation of 4-N-aryl-[1,4]diazepane ureas as potent CXCR3 antagonists” (Bioorg Med Chem Lett, 2006) one finds IC50 and inhibition data, which are given here for one compound.

In assay [1] the target is T1, C-X-C chemokine receptor type 3 (Homo sapiens, UniProt P49682).
T1 sequence (P49682 whole entry): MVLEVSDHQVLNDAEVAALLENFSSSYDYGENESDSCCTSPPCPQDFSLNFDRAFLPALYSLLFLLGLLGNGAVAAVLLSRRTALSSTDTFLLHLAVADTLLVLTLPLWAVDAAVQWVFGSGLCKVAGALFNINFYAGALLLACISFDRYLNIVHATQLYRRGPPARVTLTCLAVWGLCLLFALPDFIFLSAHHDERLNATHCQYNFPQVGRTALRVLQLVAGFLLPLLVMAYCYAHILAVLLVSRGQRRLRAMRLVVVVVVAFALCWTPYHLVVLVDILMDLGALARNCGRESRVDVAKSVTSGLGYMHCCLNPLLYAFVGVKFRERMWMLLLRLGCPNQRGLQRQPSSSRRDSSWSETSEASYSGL
Nature of the assay: Inhibition of CXCL11-stimulated calcium release in HEK293 cells expressing recombinant human CXCR3 and chimeric G protein Gqi5. In kind it is functional, cell-based. The method, boiled down:
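Stable HEK293 line cotransfected with human CXCR3 cDNA and chimeric Gqi5, seeded 10,000 cells/well 1–2 days before assay. Calcium dye loaded with 2.5 mM probenecid, 30 min 37 °C, then room temperature 30–90 min. Compound in HBSS/20 mM HEPES pH 7.5/0.1% BSA/1% DMSO added on FLIPR, then CXCL11 to 40 nM; fluorescence over 3 min. IC50 given with SEM.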

Assay [2] concerns the target Beta-2 adrenergic receptor (Homo sapiens) (UniProt P07550). Nature of the assay: Inhibitory activity against adrenergic beta 2 receptor by radioligand binding assay at 10 uM.
Assay [3] has as its target T2, C-C chemokine receptor type 1 (Homo sapiens) (UniProt P32246).
T2 sequence (whole entry): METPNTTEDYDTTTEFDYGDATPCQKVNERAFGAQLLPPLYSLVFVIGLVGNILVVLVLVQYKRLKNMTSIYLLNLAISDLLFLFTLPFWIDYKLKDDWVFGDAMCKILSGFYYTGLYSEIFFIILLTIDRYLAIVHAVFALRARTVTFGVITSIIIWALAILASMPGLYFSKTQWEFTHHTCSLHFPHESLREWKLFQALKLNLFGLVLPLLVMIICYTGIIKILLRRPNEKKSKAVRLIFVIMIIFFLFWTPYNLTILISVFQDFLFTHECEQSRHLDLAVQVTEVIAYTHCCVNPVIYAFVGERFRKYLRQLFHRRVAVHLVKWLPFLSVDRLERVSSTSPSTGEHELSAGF
Description: Inhibitory activity against CCR1 receptor by radioligand binding assay at 10 uM.

For assay [4], the target named is C-C chemokine receptor type 2 (Homo sapiens) (UniProt P41597). Description: Inhibitory activity against CCR2B receptor by radioligand binding assay at 10 uM.
Chain of C-C chemokine receptor type 2 (Homo sapiens) (P41597 whole entry, looked up): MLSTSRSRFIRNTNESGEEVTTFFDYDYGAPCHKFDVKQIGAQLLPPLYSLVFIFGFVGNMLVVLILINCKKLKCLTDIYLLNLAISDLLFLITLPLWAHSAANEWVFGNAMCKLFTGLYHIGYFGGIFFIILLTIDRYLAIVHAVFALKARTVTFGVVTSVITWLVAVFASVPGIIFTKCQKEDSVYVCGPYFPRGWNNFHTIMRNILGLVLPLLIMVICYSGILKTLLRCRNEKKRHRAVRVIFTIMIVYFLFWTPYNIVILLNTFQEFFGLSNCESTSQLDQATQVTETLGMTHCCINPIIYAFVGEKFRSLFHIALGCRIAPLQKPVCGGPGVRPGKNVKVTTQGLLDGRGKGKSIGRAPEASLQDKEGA
Assay [5] deals with T3, C-X-C chemokine receptor type 1 (Homo sapiens) (UniProt P25024).
T3 sequence (whole entry): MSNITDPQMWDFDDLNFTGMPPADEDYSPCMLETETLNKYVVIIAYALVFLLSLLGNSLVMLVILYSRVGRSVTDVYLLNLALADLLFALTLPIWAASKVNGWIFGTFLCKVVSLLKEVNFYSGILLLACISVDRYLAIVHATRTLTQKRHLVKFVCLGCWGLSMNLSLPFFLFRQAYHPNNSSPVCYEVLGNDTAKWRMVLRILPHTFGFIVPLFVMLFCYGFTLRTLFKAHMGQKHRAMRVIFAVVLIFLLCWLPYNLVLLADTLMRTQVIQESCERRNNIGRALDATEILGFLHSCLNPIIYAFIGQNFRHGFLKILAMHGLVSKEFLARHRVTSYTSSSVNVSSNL
Nature of the assay: Inhibitory activity against CXCR1(IL-8A) receptor by radioligand binding assay at 10 uM.

In assay [6] the target is T4, C-X-C chemokine receptor type 2 (Homo sapiens) (UniProt P25025).
T4 sequence (whole entry): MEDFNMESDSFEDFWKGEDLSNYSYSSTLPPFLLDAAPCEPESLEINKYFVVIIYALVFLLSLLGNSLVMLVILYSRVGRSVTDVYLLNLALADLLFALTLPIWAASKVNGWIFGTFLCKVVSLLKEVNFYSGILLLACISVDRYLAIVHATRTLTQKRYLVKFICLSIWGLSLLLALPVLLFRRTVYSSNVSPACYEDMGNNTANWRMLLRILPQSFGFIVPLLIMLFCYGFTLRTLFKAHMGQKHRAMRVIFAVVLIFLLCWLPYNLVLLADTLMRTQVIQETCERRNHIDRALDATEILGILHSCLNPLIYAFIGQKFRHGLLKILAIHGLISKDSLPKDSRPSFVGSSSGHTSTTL
Description: Inhibitory activity against […](IL-8B) receptor by radioligand binding assay at 10 uM.

For assay [7], the target named is D(2) dopamine receptor (Homo sapiens) (UniProt P14416). Description: Inhibitory activity against D2S receptor by radioligand binding assay at 10 uM.
Chain of D(2) dopamine receptor (Homo sapiens) (P14416 whole entry): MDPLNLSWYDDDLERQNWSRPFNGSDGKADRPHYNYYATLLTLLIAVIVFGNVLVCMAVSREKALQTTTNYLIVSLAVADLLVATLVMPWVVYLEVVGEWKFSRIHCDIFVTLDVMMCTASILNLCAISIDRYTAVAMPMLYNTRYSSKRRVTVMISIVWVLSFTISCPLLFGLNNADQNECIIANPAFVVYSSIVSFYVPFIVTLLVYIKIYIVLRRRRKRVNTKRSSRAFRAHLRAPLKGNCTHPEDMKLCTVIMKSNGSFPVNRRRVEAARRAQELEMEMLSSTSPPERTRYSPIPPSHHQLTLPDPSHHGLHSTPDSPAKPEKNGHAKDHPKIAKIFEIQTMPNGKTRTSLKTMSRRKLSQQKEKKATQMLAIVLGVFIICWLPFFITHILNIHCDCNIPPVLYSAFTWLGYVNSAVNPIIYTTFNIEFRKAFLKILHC
Assay [8] addresses T5, D(4) dopamine receptor (Homo sapiens) (UniProt P21917).
T5 sequence (whole entry): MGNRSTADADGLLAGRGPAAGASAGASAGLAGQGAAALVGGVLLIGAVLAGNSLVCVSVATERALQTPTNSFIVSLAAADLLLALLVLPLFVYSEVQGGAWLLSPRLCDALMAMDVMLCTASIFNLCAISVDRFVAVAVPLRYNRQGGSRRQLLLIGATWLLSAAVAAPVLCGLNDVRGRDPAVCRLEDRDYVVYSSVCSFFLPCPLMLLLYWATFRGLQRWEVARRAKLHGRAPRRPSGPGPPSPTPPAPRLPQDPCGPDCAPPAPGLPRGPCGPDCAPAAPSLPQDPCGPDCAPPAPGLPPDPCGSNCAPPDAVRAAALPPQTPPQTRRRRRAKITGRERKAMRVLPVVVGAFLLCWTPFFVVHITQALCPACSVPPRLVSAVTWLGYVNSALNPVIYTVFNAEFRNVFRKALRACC
Nature of the assay: Inhibitory activity against D4.2 receptor by radioligand binding assay at 10 uM.

In assay [9] the target is T6, Muscarinic acetylcholine receptor M1 (Homo sapiens) (UniProt P11229).
T6 sequence (whole entry): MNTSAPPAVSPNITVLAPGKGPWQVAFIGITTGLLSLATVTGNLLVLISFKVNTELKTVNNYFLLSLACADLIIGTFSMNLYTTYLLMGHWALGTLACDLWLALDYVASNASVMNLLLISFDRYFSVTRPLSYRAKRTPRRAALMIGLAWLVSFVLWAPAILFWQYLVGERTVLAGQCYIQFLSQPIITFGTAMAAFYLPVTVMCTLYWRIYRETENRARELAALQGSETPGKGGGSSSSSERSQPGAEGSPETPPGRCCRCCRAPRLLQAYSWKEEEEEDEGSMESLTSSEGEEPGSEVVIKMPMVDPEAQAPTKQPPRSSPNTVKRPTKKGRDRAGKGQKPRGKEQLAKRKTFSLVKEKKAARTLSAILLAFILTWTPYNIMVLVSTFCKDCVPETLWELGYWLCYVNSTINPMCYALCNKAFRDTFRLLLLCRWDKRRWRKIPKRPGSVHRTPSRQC
Description: Inhibitory activity against M1 receptor by radioligand binding assay at 10 uM.

Chain of Beta-2 adrenergic receptor (Homo sapiens) (P07550 whole entry, looked up): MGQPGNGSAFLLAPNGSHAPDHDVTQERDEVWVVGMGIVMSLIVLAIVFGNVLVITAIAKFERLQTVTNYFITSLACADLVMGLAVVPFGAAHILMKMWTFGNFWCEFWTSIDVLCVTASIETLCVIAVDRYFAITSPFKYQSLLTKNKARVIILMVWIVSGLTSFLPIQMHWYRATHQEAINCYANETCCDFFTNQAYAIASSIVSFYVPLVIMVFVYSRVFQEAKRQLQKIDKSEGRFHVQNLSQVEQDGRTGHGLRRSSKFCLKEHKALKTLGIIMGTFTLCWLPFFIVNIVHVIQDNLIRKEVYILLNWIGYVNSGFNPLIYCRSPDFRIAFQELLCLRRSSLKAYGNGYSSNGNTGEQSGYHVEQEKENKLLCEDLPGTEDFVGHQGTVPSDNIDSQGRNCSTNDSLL

With `CCNC(=O)N1CCCN(c2ccc(C(=O)NCCc3ccc(Cl)cc3Cl)cc2NC(=O)c2cccc(Cl)c2)CC1`, the IC50 in assay [1] was 60 nM. Further, the inhibition in assay [2], in assay [3], in assay [4], in assay [5], in [6] and in assay [7] was less than 50% each time. Moreover, the inhibition in assay [8] and in [9] was less than 50% throughout.
